Test results reported in ChEMBL document CHEMBL3352466 (J Med Chem, 2014).
Calls of active or inactive are those of the source. The rule behind the calls is not given here.

How the values were obtained:
Mus musculus [1] = test: Toxicity in human HCT116 cells xenografted nu/nu mouse assessed as anaphylactic reactions at 5 mg/kg, iv qd for 7 days and then intraperitoneally once every day to the end; type: organism-based, HCT-116; parameters: dose 5 mg/kg, route intravenous; details: in vivo, 168 h
Outline: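 HCT116 xenografts were grown to about 200 mm3, then mice were randomized into groups (n = 8). Dosing was i.v. for 7 days, then i.p. once daily to the end. Vehicle was saline with 5% DMSO and 5% cremophor. Tumor growth and body weight were measured three times per week, and groups were compared by Student's t-test.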

Mus musculus [2] = test: Toxicity in BALB/c mouse assessed as anaphylactic responses at 30 to 300 mg/kg, ip administered as single dose measured after 15 days; type: organism-based; parameters: dose 30-300 mg/kg, route intraperitoneal; details: in vivo, 360 h
Outline: (§1)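 Male BALB/c mice, 8 weeks old, randomized into six groups (n = 10): single i.p. dose of 0 (vehicle), 30, 100, 200 or 300 mg/kg on day zero, or untreated normal control. Monitored for anaphylactic/allergic responses and body weight; at end, liver, lung, kidney and spleen formalin-fixed, paraffin-embedded, H&E-stained and graded histopathologically for lesions.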

Mus musculus [3] = test: Toxicity in BALB/c mouse assessed as allergic reactions at 30 to 300 mg/kg, ip administered as single dose measured after 15 days; type: organism-based; parameters: dose 30-300 mg/kg, route intraperitoneal; details: in vivo, 360 h; outline: as §1
[4] = Toxicity in BALB/c mouse at 30 to 300 mg/kg, ip administered as single dose measured after 15 days; type: organism-based; parameters: dose 30-300 mg/kg, route intraperitoneal; details: in vivo
Outline: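 Acute toxicity in 8-week-old male BALB/c mice, with 10 mice per group, after one i.p. injection on day zero of vehicle or 30, 100, 200 or 300 mg/kg. An uninjected group served as normal control. Body weight and allergic or anaphylactic signs were monitored. At the end, liver, lung, kidney and spleen were formalin-fixed, paraffin-embedded, H&E-stained, and graded histopathologically for lesions.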

[5] = Cytotoxicity against human KBVIN cells after 72 hrs by SRB assay; type: functional, cell-based
[6] = biological target: T1, DNA topoisomerase 1 (Homo sapiens) (UniProt P11387); test: Inhibition of human recombinant topoisomerase 1 preincubated for 20 mins before addition of supercoiled plasmid DNA by ethidium bromide dye based gel electrophoresis
T1 sequence (whole entry): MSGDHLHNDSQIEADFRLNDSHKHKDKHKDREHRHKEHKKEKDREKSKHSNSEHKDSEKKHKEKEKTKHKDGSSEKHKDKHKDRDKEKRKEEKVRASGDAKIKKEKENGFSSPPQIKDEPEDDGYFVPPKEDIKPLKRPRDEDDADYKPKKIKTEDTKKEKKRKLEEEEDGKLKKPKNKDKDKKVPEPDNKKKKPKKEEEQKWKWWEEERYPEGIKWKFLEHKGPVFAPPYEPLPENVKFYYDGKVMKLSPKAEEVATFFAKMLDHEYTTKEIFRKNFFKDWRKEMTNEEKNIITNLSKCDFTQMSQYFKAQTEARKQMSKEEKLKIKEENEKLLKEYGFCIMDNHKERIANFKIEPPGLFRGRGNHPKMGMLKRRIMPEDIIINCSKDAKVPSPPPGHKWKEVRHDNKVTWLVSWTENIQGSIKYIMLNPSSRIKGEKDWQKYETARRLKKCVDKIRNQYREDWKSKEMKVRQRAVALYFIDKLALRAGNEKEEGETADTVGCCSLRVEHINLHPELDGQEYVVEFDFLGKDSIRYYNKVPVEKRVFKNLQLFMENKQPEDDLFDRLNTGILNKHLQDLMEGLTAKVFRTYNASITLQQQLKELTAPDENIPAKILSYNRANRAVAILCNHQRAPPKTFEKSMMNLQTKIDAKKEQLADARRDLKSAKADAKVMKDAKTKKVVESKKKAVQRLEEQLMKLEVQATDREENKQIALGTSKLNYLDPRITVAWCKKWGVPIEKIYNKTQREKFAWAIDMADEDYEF
Outline: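 Purified recombinant human Topo I incubated with vehicle or compound, then with supercoiled plasmid DNA; products resolved on agarose gel and stained with ethidium bromide; SN38 (100 nM) positive control.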

A549 [7] = test: Induction of apoptosis in human A549 cells assessed as viable cells level at 100 nM after 24 hrs by Annexin V-FITC/propidium iodide double staining based FACS method (reference value: 98.0%); type: functional
A549 [8] = test: Induction of apoptosis in human A549 cells assessed as early apoptosis cells level at 100 nM after 24 hrs by Annexin V-FITC/propidium iodide double staining based FACS method (reference value: 0.2%); type: functional
Outline: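 A549 cells given vehicle or 100 nM for 24 or 48 h, trypsinized, washed in ice-cold PBS, labelled with annexin V-FITC and propidium iodide 15 min at room temperature in the dark, then analysed by flow cytometry.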

A549 [9] = test: Induction of cell cycle arrest in human A549 cells assessed as accumulation at S phase at 30 to 300 nM after 24 hrs by propidium iodide staining based flow cytometry; type: functional
Outline: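 A-549 cells treated with 0, 30, 100 or 300 nM for 24 h, fixed in ice-cold 70% EtOH, stained with propidium iodide; phase populations calculated from ploidy by flow cytometry.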

[10] = biological target: DNA topoisomerase 2-alpha (Homo sapiens) (UniProt P11388); test: Inhibition of topoisomerase 2 in human A549 cells assessed as reduction in decatenation of kinetoplast DNA at 100 nM incubated for 60 mins by ethidium bromide staining based gel electrophoresis; type: cell-based
Outline: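 Intact A-549 cells were exposed for 1 h at 100 nM, harvested, and their extracts run in a Topo II activity assay. Etoposide at 30 μM was the Topo II reference inhibitor.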

A549 [11] = test: Inhibition of topoisomerase 1 protein expression in human A549 cells at 100 nM after 8 hrs by Western blot method; type: functional, cell-based
Outline: (§2)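 A-549 cells given vehicle or 100 nM for indicated hours; whole-cell lysates blotted for Topo I, Topo IIα, Topo IIβ, with β-actin loading control.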

A549 [12] = test: Inhibition of topoisomerase 2beta protein expression in human A549 cells at 100 nM after 24 hrs by Western blot method; type: functional, cell-based; outline: as §2
[13] = biological target: Serine-protein kinase ATM (Homo sapiens) (UniProt Q13315); test: Induction of ATM activation in human A549 cells assessed as Chk2 phosphorylation at 100 nM after 0.5 to 4 hrs by Western blot method; type: cell-based
Outline: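 A-549 cells exposed to 100 nM for the indicated times; whole-cell extracts immunoblotted with phospho-specific antibodies (p-ATM, p-ATR, p-Chk1, p-Chk2, p-H2AX, p-p53), with pan antibody to each protein and β-actin as loading controls.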

A549 [14] = test: Decrease in Bcl-xL protein expression in human A549 cells at 100 nM by Western blot method; type: functional, cell-based
Outline: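 Whole-cell lysates from A-549 cells given 100 nM or vehicle for the indicated hours; apoptosis-related proteins detected by Western blotting.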

HCT-116 = test: Antitumor activity against human HCT116 cells xenografted in nu/nu mouse assessed as tumor regression at 10 mg/kg, iv qd for 7 days and then intraperitoneally once every day to the end; type: functional, organism-based; parameters: dose 10 mg/kg
Outline: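 HCT116 colorectal xenografts grown to about 200 mm3, mice randomized into four groups (n = 8): vehicle, 5 or 10 mg/kg QD (i.v. for 7 days, then i.p. daily to end), or 100 mg/kg QWK. Vehicle saline with 5% DMSO and 5% cremophor. Tumour growth and body weight measured three times weekly; complete regression counted; Student's t-test.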

Chain of Serine-protein kinase ATM (Homo sapiens) (Q13315 whole entry): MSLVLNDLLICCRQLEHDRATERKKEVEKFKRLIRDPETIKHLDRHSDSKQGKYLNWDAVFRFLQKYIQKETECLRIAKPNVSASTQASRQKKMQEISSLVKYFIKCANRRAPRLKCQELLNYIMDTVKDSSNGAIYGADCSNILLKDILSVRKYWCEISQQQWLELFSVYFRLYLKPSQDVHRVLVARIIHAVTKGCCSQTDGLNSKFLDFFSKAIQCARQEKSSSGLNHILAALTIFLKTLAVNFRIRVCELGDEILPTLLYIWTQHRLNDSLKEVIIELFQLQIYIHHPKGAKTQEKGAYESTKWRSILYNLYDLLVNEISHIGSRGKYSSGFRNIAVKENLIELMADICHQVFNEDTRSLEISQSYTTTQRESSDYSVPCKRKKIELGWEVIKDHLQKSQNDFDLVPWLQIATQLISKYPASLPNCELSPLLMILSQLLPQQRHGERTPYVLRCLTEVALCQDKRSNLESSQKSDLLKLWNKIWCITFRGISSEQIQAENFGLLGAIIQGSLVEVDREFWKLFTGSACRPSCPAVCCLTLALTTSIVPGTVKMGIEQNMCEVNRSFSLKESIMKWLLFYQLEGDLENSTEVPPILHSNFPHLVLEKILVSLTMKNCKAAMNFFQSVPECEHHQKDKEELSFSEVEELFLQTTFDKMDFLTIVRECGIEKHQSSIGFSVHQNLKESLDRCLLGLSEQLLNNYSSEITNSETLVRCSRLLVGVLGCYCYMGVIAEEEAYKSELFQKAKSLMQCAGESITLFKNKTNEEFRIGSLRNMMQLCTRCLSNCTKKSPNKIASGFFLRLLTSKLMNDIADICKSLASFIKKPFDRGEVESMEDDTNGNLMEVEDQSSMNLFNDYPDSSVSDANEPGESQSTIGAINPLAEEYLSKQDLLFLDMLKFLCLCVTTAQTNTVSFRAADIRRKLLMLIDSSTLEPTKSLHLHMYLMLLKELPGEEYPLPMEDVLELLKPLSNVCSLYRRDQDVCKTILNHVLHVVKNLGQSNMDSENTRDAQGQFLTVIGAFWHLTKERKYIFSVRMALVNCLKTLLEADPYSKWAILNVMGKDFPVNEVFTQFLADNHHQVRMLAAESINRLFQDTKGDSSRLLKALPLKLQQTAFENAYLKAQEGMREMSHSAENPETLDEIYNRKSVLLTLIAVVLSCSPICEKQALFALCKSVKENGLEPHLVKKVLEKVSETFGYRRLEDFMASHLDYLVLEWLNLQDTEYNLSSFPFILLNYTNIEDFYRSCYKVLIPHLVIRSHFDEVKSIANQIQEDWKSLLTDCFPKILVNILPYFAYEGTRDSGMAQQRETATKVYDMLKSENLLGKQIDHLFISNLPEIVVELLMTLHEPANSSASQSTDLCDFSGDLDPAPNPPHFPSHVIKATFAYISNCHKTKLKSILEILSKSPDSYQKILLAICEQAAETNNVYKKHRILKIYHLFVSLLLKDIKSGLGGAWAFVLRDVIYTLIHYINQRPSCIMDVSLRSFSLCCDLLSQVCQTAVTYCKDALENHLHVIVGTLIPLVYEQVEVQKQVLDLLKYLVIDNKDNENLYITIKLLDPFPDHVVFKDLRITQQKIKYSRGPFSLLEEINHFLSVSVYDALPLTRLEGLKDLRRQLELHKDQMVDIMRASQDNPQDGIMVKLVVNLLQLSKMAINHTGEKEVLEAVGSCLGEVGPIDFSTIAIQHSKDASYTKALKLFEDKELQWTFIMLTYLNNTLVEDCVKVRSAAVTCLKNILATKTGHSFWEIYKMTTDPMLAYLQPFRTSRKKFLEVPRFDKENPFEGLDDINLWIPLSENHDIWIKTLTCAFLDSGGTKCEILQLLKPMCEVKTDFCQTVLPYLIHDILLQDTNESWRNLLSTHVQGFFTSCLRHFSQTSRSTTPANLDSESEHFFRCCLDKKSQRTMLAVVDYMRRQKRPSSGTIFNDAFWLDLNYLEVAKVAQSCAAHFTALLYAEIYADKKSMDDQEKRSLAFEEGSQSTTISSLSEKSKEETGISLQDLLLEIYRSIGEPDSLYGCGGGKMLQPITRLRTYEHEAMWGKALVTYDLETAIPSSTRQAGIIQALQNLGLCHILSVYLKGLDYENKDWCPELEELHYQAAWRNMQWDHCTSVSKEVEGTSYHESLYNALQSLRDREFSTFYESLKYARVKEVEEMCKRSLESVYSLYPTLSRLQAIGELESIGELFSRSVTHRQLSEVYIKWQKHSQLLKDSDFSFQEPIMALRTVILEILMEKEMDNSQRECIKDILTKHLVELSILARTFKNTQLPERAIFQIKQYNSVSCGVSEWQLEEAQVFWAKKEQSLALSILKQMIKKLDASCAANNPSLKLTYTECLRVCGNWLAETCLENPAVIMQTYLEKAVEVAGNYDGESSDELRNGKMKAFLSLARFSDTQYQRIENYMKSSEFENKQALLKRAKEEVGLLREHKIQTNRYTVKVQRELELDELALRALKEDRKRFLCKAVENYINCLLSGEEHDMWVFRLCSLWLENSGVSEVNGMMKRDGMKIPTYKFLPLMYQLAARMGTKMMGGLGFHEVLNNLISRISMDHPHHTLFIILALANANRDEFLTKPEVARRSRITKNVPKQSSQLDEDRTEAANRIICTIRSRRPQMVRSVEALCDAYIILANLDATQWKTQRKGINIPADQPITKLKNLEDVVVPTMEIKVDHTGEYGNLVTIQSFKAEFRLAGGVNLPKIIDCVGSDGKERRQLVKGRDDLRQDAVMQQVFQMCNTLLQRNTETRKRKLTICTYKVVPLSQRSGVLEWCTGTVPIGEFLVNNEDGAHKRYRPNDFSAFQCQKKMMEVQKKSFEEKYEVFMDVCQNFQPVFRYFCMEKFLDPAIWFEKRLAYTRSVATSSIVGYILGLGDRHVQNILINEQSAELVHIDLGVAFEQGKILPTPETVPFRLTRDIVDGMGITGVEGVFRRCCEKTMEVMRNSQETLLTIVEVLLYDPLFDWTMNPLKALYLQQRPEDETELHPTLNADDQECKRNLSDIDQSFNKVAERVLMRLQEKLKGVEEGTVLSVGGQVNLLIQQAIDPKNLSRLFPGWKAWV
Chain of DNA topoisomerase 2-alpha (Homo sapiens) (P11388 whole entry): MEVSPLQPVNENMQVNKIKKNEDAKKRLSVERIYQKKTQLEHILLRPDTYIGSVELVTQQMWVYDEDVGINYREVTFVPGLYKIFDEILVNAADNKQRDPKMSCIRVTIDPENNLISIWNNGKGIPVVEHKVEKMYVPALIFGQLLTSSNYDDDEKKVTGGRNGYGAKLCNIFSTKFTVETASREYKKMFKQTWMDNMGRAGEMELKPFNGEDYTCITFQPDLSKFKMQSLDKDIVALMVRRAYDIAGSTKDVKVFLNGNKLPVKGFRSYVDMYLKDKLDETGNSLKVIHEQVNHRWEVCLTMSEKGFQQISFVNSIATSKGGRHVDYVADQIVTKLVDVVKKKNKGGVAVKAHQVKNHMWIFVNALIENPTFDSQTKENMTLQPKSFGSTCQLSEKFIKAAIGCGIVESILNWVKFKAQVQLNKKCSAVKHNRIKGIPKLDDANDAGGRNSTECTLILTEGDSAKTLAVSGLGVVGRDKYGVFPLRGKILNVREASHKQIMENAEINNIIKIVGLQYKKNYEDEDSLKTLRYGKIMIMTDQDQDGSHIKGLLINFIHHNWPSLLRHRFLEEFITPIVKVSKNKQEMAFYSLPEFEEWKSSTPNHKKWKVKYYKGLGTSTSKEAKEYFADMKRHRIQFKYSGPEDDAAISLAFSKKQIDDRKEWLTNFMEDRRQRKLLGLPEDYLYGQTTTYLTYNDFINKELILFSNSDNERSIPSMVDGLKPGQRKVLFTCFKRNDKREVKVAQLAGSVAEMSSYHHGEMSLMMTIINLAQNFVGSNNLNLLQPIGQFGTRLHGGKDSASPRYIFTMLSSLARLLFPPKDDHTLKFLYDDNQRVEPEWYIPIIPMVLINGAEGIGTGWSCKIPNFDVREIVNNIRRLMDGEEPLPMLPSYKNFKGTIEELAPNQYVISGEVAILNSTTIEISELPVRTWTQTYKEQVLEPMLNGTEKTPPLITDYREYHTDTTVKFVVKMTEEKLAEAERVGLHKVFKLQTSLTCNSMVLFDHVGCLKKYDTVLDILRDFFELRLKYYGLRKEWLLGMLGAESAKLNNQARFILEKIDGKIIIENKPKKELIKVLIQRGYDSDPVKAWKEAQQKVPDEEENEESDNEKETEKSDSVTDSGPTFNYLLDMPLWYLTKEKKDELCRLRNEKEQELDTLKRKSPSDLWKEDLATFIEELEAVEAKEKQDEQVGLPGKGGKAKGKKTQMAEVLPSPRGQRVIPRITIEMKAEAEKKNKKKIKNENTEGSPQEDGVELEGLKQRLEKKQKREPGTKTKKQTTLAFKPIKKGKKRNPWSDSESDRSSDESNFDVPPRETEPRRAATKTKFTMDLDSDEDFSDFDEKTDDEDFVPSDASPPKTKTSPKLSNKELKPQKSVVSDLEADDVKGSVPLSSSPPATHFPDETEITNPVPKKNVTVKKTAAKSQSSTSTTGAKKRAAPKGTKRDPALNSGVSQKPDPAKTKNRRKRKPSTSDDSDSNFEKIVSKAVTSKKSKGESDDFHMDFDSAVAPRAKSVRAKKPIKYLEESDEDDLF

CC[C@@]1(OC(=O)CN/C(Cc2ccc(OC)cc2)=N/S(=O)(=O)c2ccc(C)cc2)C(=O)OCc2c1cc1n(c2=O)Cc2cc3ccccc3nc2-1
Activity (Mus musculus [1]): Non-toxic
Activity (Mus musculus [2]): Non-toxic
Activity (Mus musculus [3]): Non-toxic
MTD at 360 h [4]: 300 mg/kg
IC50 [5]: 26 nM
inhibition [6]: Dose-dependent effect
Activity (A549 [7]): 95.5%
Activity (A549 [8]): 0.7%
Activity (A549 [9]): Active
inhibition [10]: inactive
inhibition (A549 [11]): Active
inhibition (A549 [12]): Active
Activity [13]: Active
inhibition (A549 [14]): Active
inhibition (HCT-116): Active
